Reference: ChEMBL document CHEMBL1275473, “Activities of ceftobiprole, linezolid, vancomycin, and daptomycin against community-associated and hospital-associated methicillin-resistant Staphylococcus aureus” (2008)
≈ marks a conversion by molar mass, not a printed value.

Experiments:
Format in all cases: functional
Staphylococcus aureus [1] = assay: Antimicrobial activity against community-acquired methicillin-resistant Staphylococcus aureus by broth microdilution method
How it was run: (§1)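 Broth microdilution in duplicate per CLSI guidelines on clinical CA-/HA-MRSA isolates (100 each, Detroit Medical Center). Mueller-Hinton broth with 25 mg/liter calcium and 12.5 mg/liter magnesium; for daptomycin, 50 mg/liter calcium and 12.5 mg/liter magnesium.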

Staphylococcus aureus [2] = assay: Antimicrobial activity against hospital-acquired methicillin-resistant Staphylococcus aureus by broth microdilution method; how it was run: as §1
Staphylococcus aureus [3] = assay: Antimicrobial activity against community-acquired methicillin-resistant Staphylococcus aureus by broth microdilution method in presence of 50% human serum
How it was run: (§2)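 Broth microdilution per CLSI, in duplicate, with 50% human serum added. Mueller-Hinton broth with 50 mg/liter calcium and 12.5 mg/liter magnesium. Run on 20 randomly chosen isolates, 10 CA-MRSA and 10 HA-MRSA.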

Staphylococcus aureus [4] = assay: Antimicrobial activity against hospital-acquired methicillin-resistant Staphylococcus aureus by broth microdilution method in presence of 50% human serum; how it was run: as §2
Staphylococcus aureus [5] = assay: Bactericidal activity against community-acquired methicillin-resistant Staphylococcus aureus selected at 4 times MIC after 24 hrs by time kill analysis
How it was run: (§3)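 Time-kill in triplicate on four randomly selected isolates per group. Start inoculum ~10^6 CFU/ml, drug at 4× MIC; serum arm has 50% human serum. Sampled over 0–24 h, diluted in cold 0.9% NaCl, spiral-plated; detection limit 2 log10 CFU/ml. Bactericidal means ≥3-log10 reduction. T99.9 by linear regression or visual inspection.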

Staphylococcus aureus [6] = assay: Bactericidal activity against community-acquired methicillin-resistant Staphylococcus aureus selected at 4 times MIC after 24 hrs by time kill analysis in presence of 50% human serum; how it was run: as §3
Staphylococcus aureus [7] = assay: Bactericidal activity against hospital-acquired methicillin-resistant Staphylococcus aureus selected at 4 times MIC after 24 hrs by time kill analysis; how it was run: as §3
Staphylococcus aureus [8] = assay: Bactericidal activity against hospital-acquired methicillin-resistant Staphylococcus aureus selected at 4 times MIC after 24 hrs by time kill analysis in presence of 50% human serum; how it was run: as §3
Staphylococcus aureus [9] = assay: Bactericidal activity against hospital-acquired methicillin-resistant Staphylococcus aureus by broth microdilution method in presence of 50% human serum
How it was run: (§4)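 MBC with 50% human serum on 10 CA-MRSA and 10 HA-MRSA isolates. Mueller-Hinton broth with 50 mg/liter calcium and 12.5 mg/liter magnesium. Aliquots from clear wells were plated onto tryptic soy agar.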

Staphylococcus aureus [10] = assay: Bactericidal activity against community-acquired methicillin-resistant Staphylococcus aureus by broth microdilution method in presence of 50% human serum; how it was run: as §4
Staphylococcus aureus [11] = assay: Bactericidal activity against hospital-acquired methicillin-resistant Staphylococcus aureus by broth microdilution method; conditions: for MBC: Staphylococcus aureus
How it was run: (§5)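 MBC read after CLSI broth microdilution in duplicate. Mueller-Hinton broth with 25 mg/liter calcium and 12.5 mg/liter magnesium; for daptomycin, 50 mg/liter calcium. 5-μl aliquots from clear wells were plated onto tryptic soy agar.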

Staphylococcus aureus [12] = assay: Bactericidal activity against community-acquired methicillin-resistant Staphylococcus aureus by broth microdilution method; conditions: for MBC: Staphylococcus aureus; how it was run: as §5
Staphylococcus aureus [13] = assay: Bactericidal activity against hospital-acquired methicillin-resistant Staphylococcus aureus selected at MIC after 24 hrs by time kill analysis
How it was run: (§6)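 Time-kill at 0.5× or 1× MIC, alone and combined with tobramycin. Start inoculum ~10^6 CFU/ml, triplicate, sampled over 0–24 h and spiral-plated; detection limit 2 log10 CFU/ml. Bactericidal means ≥3-log10 CFU/ml reduction. Synergy means ≥2-log10 more killing at 24 h than the best single drug.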

Staphylococcus aureus [14] = assay: Bactericidal activity against hospital-acquired methicillin-resistant Staphylococcus aureus selected at 0.5 times MIC after 24 hrs by time kill analysis; how it was run: as §6
Staphylococcus aureus [15] = assay: Bactericidal activity against community-acquired methicillin-resistant Staphylococcus aureus selected at MIC after 24 hrs by time kill analysis; how it was run: as §6
Staphylococcus aureus [16] = assay: Bactericidal activity against community-acquired methicillin-resistant Staphylococcus aureus selected at 0.5 times MIC after 24 hrs by time kill analysis; how it was run: as §6

SMILES | MIC50 (Staphylococcus aureus [1]) [µg/mL] | MIC90 (Staphylococcus aureus [1]) [µg/mL] | MIC50 (Staphylococcus aureus [2]) [µg/mL] | MIC90 (Staphylococcus aureus [2]) [µg/mL] | T99.9% (Staphylococcus aureus [5]) [h] | T99.9% (Staphylococcus aureus [7]) [h] | MBC50 (Staphylococcus aureus [11]) [µg/mL] | MBC90 (Staphylococcus aureus [11]) [µg/mL] | MBC (Staphylococcus aureus [11]) [µg/mL] | MBC50 (Staphylococcus aureus [12]) [µg/mL] | MBC90 (Staphylococcus aureus [12]) [µg/mL] | MBC (Staphylococcus aureus [12]) [µg/mL] | also measured
CCCCCCCCCC(=O)N[C@@H](Cc1c[nH]c2ccccc12)C(=O)N[C@H](CC(N)=O)C(=O)N[C@@H](CC(=O)O)C(=O)N[C@@H]1C(=O)NCC(=O)N[C@@H](CCCN)C(=O)N[C@@H](CC(=O)O)C(=O)N[C@H](C)C(=O)N[C@@H](CC(=O)O)C(=O)NCC(=O)N[C@H](CO)C(=O)N[C@@H]([C@H](C)CC(=O)O)C(=O)N[C@@H](CC(=O)c2ccccc2N)C(=O)O[C@@H]1C | 0.25 (≈ 0.154 µM) | 0.5 (≈ 0.309 µM) | 0.25 (≈ 0.154 µM) | 0.5 (≈ 0.309 µM) | 1.6 | 1.6 | 0.25 (≈ 0.154 µM) | 1 (≈ 0.617 µM) | 0.125 (≈ 0.0771 µM) | 0.25 (≈ 0.154 µM) | 0.5 (≈ 0.309 µM) | 0.125 (≈ 0.0771 µM) | MIC50 (Staphylococcus aureus [3]): 1 µg/mL; MIC90 (Staphylococcus aureus [3]): 1 µg/mL; MIC50 (Staphylococcus aureus [4]): 0.5 µg/mL; MIC90 (Staphylococcus aureus [4]): 1 µg/mL; T99.9% (Staphylococcus aureus [6]): 2.2 h; T99.9% (Staphylococcus aureus [8]): 2.1 h; MBC50 (Staphylococcus aureus [9]): 1 µg/mL; MBC90 (Staphylococcus aureus [9]): 1 µg/mL; MBC (Staphylococcus aureus [9]; Staphylococcus aureus): 0.5 µg/mL; MBC50 (Staphylococcus aureus [10]): 1 µg/mL; MBC90 (Staphylococcus aureus [10]): 1 µg/mL; MBC (Staphylococcus aureus [10]; Staphylococcus aureus): 0.5 µg/mL
Nc1nc(/C(=N/O)C(=O)N[C@@H]2C(=O)N3C(C(=O)O)=C(/C=C4\CCN([C@@H]5CCNC5)C4=O)CS[C@H]23)ns1 [CEFTOBIPROLE] | 1 (≈ 1.87 µM) | 2 (≈ 3.74 µM) | 1 (≈ 1.87 µM) | 2 (≈ 3.74 µM) | 8 | 11.8 | 2 (≈ 3.74 µM) | 4 (≈ 7.48 µM) | 0.5 (≈ 0.935 µM) | 2 (≈ 3.74 µM) | 4 (≈ 7.48 µM) | 0.5 (≈ 0.935 µM) | T99.9% (Staphylococcus aureus [13]): 8.6 h; T99.9% (Staphylococcus aureus [14]): 14.2 h; T99.9% (Staphylococcus aureus [15]): 8.6 h; T99.9% (Staphylococcus aureus [16]): 14.2 h
CC(=O)NC[C@H]1CN(c2ccc(N3CCOCC3)c(F)c2)C(=O)O1 [LINEZOLID] | 2 (≈ 5.93 µM) | 4 (≈ 11.9 µM) | 2 (≈ 5.93 µM) | 4 (≈ 11.9 µM) |  |  | 16 (≈ 47.4 µM) | 64 (≈ 190 µM) | 1 (≈ 2.96 µM) | 8 (≈ 23.7 µM) | 32 (≈ 94.9 µM) | 2 (≈ 5.93 µM) | 
CN[C@H](CC(C)C)C(=O)N[C@H]1C(=O)N[C@@H](CC(N)=O)C(=O)N[C@H]2C(=O)N[C@H]3C(=O)N[C@H](C(=O)N[C@H](C(=O)O)c4cc(O)cc(O)c4-c4cc3ccc4O)[C@H](O)c3ccc(c(Cl)c3)Oc3cc2cc(c3O[C@@H]2O[C@H](CO)[C@@H](O)[C@H](O)[C@H]2O[C@H]2C[C@](C)(N)[C@H](O)[C@H](C)O2)Oc2ccc(cc2Cl)[C@H]1O [VANCOMYCIN] | 1 (≈ 0.69 µM) | 1 (≈ 0.69 µM) | 1 (≈ 0.69 µM) | 2 (≈ 1.38 µM) | 8.6 | 8.6 | 1 (≈ 0.69 µM) | 2 (≈ 1.38 µM) | 0.5 (≈ 0.345 µM) | 1 (≈ 0.69 µM) | 2 (≈ 1.38 µM) | 0.5 (≈ 0.345 µM) | 
